The source of these data is ChEMBL document CHEMBL4371058, “Design, synthesis and characterization of novel N-heterocyclic-1-benzyl-1H-benzo[d]imidazole-2-amines as selective TRPC5 inhibitors leading to the identification of the selective compound, AC1903” (Bioorg Med Chem Lett, 2019).

Data set [1] addresses T1, Short transient receptor potential channel 5 (Mus musculus) (UniProt Q9QX29).
T1 sequence (whole entry): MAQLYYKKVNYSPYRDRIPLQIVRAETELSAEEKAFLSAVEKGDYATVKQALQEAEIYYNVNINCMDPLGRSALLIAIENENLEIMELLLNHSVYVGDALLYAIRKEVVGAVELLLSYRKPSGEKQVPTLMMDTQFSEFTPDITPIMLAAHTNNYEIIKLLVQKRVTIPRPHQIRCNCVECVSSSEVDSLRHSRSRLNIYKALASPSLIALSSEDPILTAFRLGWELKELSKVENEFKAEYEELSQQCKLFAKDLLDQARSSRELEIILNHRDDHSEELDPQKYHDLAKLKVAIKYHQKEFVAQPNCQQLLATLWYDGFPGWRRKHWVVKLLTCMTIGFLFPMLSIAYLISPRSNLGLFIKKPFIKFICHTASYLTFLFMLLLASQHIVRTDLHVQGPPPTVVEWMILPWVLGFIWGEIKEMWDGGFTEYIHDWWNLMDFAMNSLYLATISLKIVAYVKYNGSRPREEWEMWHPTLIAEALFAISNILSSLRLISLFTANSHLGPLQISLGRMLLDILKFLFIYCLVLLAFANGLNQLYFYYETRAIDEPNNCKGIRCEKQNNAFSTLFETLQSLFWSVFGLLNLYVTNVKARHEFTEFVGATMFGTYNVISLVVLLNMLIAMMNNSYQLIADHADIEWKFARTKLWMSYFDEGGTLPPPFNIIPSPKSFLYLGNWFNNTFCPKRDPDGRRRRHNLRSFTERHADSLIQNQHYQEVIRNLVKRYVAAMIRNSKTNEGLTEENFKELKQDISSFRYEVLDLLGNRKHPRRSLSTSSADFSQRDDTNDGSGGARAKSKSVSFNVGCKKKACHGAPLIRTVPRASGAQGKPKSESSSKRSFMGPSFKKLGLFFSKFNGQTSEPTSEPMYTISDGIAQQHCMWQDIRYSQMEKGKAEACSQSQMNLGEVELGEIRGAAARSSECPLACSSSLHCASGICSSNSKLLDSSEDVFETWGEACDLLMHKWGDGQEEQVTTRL
The data set can be described thus: Inhibition of mouse TRPC5 expressed in Flp-In-T-Rex-HEK293 cells assessed as reduction in […]-induced channel current at 3 uM by automated patch clamp method relative to control. It is filed as cell-based. A digest of the protocol: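 Automated patch clamp (Syncropatch), one concentration in one well, >10 cells. At least one session across two assay plates. DMSO vehicle and a reference inhibitor run as controls on every plate. Result expressed as % inhibition.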
(In patch-clamp work, channel activity is measured electrically.)

The target of data set [2] is T2, Short transient receptor potential channel 5 (Mus musculus, UniProt Q9QX29).
T2 sequence (Q9QX29 whole entry): T1 sequence (whole entry)
Briefly: Inhibition of mouse TRPC5 expressed in Flp-In-T-Rex-HEK293 cells assessed as reduction in […]-induced channel current by automated patch clamp method. It is filed as cell-based. Put shortly:
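Automated patch clamp (Syncropatch) with multiple concentrations in multiple wells. IC50 determined from these wells.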

Data set [3] can be described thus: Cmax in rat at 25 mg/kg, ip. It counts as ADME, organism-based. Further details: dose 25 mg/kg, route intraperitoneal. Conditions: in vivo. A digest of the protocol: (§1)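 Single intraperitoneal dose of 25 mg/kg in 5% DMSO, 10% Tween80, 85% PBS.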
A short description of data set [4]: Tmax in rat at 25 mg/kg, ip. It is filed as ADME, organism-based. As to conditions: in vivo. Put shortly:
as §1

Data set [5] in a line: AUC in rat at 25 mg/kg, ip. It counts as ADME, organism-based. As to conditions: in vivo. A digest of the protocol:
as §1

Each structure is given as a SMILES string.

`Brc1ccc(OCCn2c(NCc3ccco3)nc3ccccc32)cc1`: the inhibition in data set [1] was found to be 91.1%.
Same read-out and setting: next, `c1ccc(Cn2c(NCc3ccco3)nc3cccnc32)cc1`: 31.2%.
On to `Fc1cc(Cl)ccc1Cn1c(NCc2ccco2)nc2ccccc21`, for which the IC50 in data set [2] came to 18.1 µM. Further, the inhibition in data set [1] worked out at 128%.
With `CCCn1c(NCc2ccco2)nc2ccccc21`, the IC50 in data set [2] turned out to be 15.5 µM. Also, the inhibition in data set [1] was determined as 81.2%.
`c1ccc(Cn2c(Nc3ccccc3)nc3ccccc32)cc1`: the inhibition in data set [1] turned out to be 18.9%.
On the same count and under the same terms, next, `c1coc(CNc2nc3ccccc3n2CC2CCCCC2)c1`: 61.6%; `c1coc(CNc2nc3ccccc3n2CCN2CCOCC2)c1`: 34.4%; `c1ccc(Cn2c(NCc3cnco3)nc3ccccc32)cc1`: 33.3%.
Regarding `c1ccc(Cn2c(NCc3ccon3)nc3ccccc32)cc1`, in data set [1], the inhibition was found to be 47%.
The same measure, in the same setting: next, `c1ccc(Cn2c(NCc3cccnc3)nc3ccccc32)cc1`: 12%; `Fc1ccc(Cn2c(NCc3ccco3)nc3ccccc32)c(Cl)c1`: 23.6%.
With `Fc1ccccc1Cn1c(NCc2ccco2)nc2ccccc21`, the inhibition in data set [1] stood at 54.4%.
On to `Cc1nc2ccccc2n1Cc1ccccc1`, for which the inhibition in data set [1] was 19%.
On the same count and under the same terms, next, `Cc1ncc(CNc2nc3ccccc3n2Cc2ccccc2)s1`: 35.7%.
Still for that read-out and setting: for `Clc1cccc(Cn2c(NCc3ccco3)nc3ccccc32)c1` the value was 70.2%; for `Cc1nc(CNc2nc3ccccc3n2Cc2ccccc2)no1`, 19.8%; for `Fc1ccc(Cn2c(NCc3ccco3)nc3cccnc32)cc1`, 21.7%.
The same measure, in the same setting: for `CN(Cc1ccco1)c1nc2ccccc2n1Cc1ccccc1` the value was 41.7%.
Regarding `Fc1ccc(Cn2c(NCc3ccco3)nc3ccccc32)cc1`, in data set [2], the IC50 came to 1.82 µM.
Regarding `CC(Nc1nc2ccccc2n1Cc1ccccc1)c1ccco1` (configuration not stated), in data set [2], the IC50 was 4.44 µM. Moreover, the inhibition in data set [1] came to 91.4%.
In the case of `Cc1nnc(CNc2nc3ccccc3n2Cc2ccccc2)s1`, the inhibition in data set [1] turned out to be 30%.
On to `COc1ccc(Cn2c(NCc3ccco3)nc3ccccc32)cc1F`, for which, in data set [2], the IC50 came to 11.6 µM. For the same molecule, the inhibition in data set [1] was found to be 88.4%.
With `Cc1cccc(Cn2c(NCc3ccco3)nc3ccccc32)c1`, the IC50 in data set [2] worked out at 4.8 µM. Besides, the inhibition in data set [1] amounted to 94.6%.
`O=C(Nc1nc2ccccc2n1Cc1ccccc1)c1ccco1`: the inhibition in data set [1] is 38.5%.
Still for that read-out and setting: next, `c1ccc(Cn2c(NCc3nccs3)nc3ccccc32)cc1`: 42.5%.
Take `c1ccc(Cn2c(NCc3ccco3)nc3ccccc32)cc1`: the IC50 in data set [2] was 4.06 µM. This molecule showed a Cmax in data set [3] of 687 ng/mL. In addition, the Tmax in data set [4] came to 6.6 min. Further, in data set [5], the AUC was 1130 ng·h/mL. The inhibition in data set [1] is 100%.
Take `c1ccc(Cn2c(Nc3cccnc3)nc3ccccc32)cc1`: in data set [1], the inhibition was determined as 19.9%.
Same read-out and setting: for `c1coc(CNc2nc3ccccc3n2CC2CCCO2)c1` (configuration not stated) the value was 65.2%; for `c1ccc(Cn2c(NCc3ccncc3)nc3ccccc32)cc1`, 17.4%.
Same read-out and setting: for `Fc1cccc(Cn2c(NCc3ccco3)nc3ccccc32)c1` the value was 61.9%.
`c1ccc(CNc2nc3ccccc3n2Cc2ccccc2)cc1`: the inhibition in data set [1] worked out at 32.8%.
On the same count and under the same terms, for `Clc1ccccc1Cn1c(NCc2ccco2)nc2ccccc21` the value was 2.6%.
As for `Clc1ccc(Cn2c(NCc3ccco3)nc3ccccc32)cc1`, in data set [1], the inhibition turned out to be 70.9%.
Still for that read-out and setting: next, `Clc1cc2nc(NCc3ccco3)n(Cc3ccccc3)c2cc1Cl`: 28.2%; `CC(Nc1nc2ccccc2n1Cc1ccccc1)c1nccs1` (configuration not stated): 45%.
With `Cc1ccoc1CNc1nc2ccccc2n1Cc1ccccc1`, the IC50 in data set [2] turned out to be 6.93 µM. Also, the inhibition in data set [1] came to 82.3%.
Regarding `Fc1ccc(Cn2c(NCc3ccco3)nc3ccccc32)c(F)c1`, the IC50 in data set [2] is 8.42 µM. In addition, the inhibition in data set [1] stood at 87%.
On the same counts, the results for `Cc1cc2nc(NCc3ccco3)n(Cc3ccccc3)c2cc1C` are 12.3 µM and 123%.
Take `c1coc(CNc2nc3ccccc3n2CC2CCC2)c1`: in data set [1], the inhibition was 117%.
Still for that read-out and setting: for `c1ccc(Cn2c(NCc3ncco3)nc3ccccc32)cc1` the value was 19.1%.
As for `c1ccc(Cn2c(NCc3cccs3)nc3ccccc32)cc1`, in data set [2], the IC50 was determined as 6.26 µM. For the same molecule, the inhibition in data set [1] stood at 150%.
Turning to `c1ccc(Cn2c(NCc3cc4ccccc4o3)nc3ccccc32)cc1`, in data set [1], the inhibition was 18%.
For `N#Cc1ccc(Cn2c(NCc3ccco3)nc3ccccc32)cc1`, the inhibition in data set [1] is 50.5%.
The same measure, in the same setting: next, `c1ccc(Cn2c(NCc3ccccn3)nc3ccccc32)cc1`: -1.8%.

Usually inhibition stands for the drop in the measured response relative to a control, in per cent. As a reminder, the IC50 is the concentration that inhibits the measured activity by half. The Cmax is the peak of the concentration-time curve. By Tmax is commonly meant the time at which the peak concentration occurs. What is called AUC is concentration integrated over time. Low readings indicate less exposure, high ones more exposure.
